Measurements from ChEMBL document CHEMBL1126276, “Synthesis and antimalarial properties of 1-imino derivatives of 7-chloro-3-substituted-3,4-dihydro-1,9(2H,10H)-acridinediones and related structures” (J Med Chem, 1992).

Legend:
[1] = system: Plasmodium berghei; assay: Antimalarial activity in Plasmodium berghei infected mice (Mus musculus) after subcutaneous 160 mg/kg dose; format: functional
Outline: (§1)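 Normal drug-sensitive P. berghei strain in mice. Compound dissolved or suspended in sesame or peanut oil, given parenterally as a single subcutaneous dose 72 h postinfection.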

[2] = system: Plasmodium berghei; assay: (§2) Antimalarial activity in Plasmodium berghei infected mice (Mus musculus) after 20 mg/kg subcutaneous dose; format: functional; outline: as §1
[3] = system: Plasmodium berghei; assay: Antimalarial activity in Plasmodium berghei infected mice (Mus musculus) after subcutaneous 320 mg/kg dose; format: functional; outline: as §1
[4] = system: Plasmodium berghei; assay: (§3) Antimalarial activity in Plasmodium berghei infected mice (Mus musculus) after 40 mg/kg subcutaneous dose; format: functional; outline: as §1
[5] = system: Plasmodium berghei; assay: Antimalarial activity in Plasmodium berghei infected mice (Mus musculus) after subcutaneous 640 mg/kg dose; format: functional; outline: as §1
[6] = system: Plasmodium berghei; assay: (§4) Antimalarial activity in Plasmodium berghei infected mice (Mus musculus) after 80 mg/kg subcutaneous dose; format: functional; outline: as §1
[7] = system: Plasmodium berghei; assay: as §2; format: functional; remark: listed apart in the source
Outline: (§5)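 […] in mice infected with a normal drug-sensitive P. berghei strain. Compound dissolved or suspended in sesame or peanut oil, given as a single subcutaneous dose 72 h postinfection.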

[8] = system: Plasmodium berghei; assay: as §3; format: functional; outline: as §5; remark: listed apart in the source
[9] = system: Plasmodium berghei; assay: Antimalarial activity in Plasmodium berghei infected mice (Mus musculus) after 160 mg/kg subcutaneous dose; format: functional; outline: as §5
[10] = system: Plasmodium berghei; assay: Antimalarial activity in Plasmodium berghei infected mice (Mus musculus) after 320 mg/kg subcutaneous dose; format: functional; outline: as §5
[11] = system: Plasmodium berghei; assay: as §4; format: functional; outline: as §5; remark: listed apart in the source
[12] = system: Plasmodium berghei; assay: Antimalarial activity Plasmodium berghei infected mice (Mus musculus) after 640 mg/kg subcutaneous dose; format: functional; outline: as §5
[13] = system: Plasmodium berghei; assay: Antimalarial activity was measured against mice (Mus musculus) infected with Plasmodium berghei by subcutaneous administration of 160 mg/kg dose; format: organism-based; set-up: dose 160 mg/kg, route subcutaneous; details: in vivo, sc; outline: as §5
[14] = system: Plasmodium berghei; assay: Antimalarial activity was measured against mice (Mus musculus) infected with Plasmodium berghei by subcutaneous administration of 640 mg/kg dose; format: organism-based; set-up: dose 640 mg/kg, route subcutaneous; details: in vivo, sc; outline: as §5
[15] = system: Plasmodium berghei; assay: Antimalarial activity was measured against mice (Mus musculus) infected with Plasmodium berghei by subcutaneous administration of 320 mg/kg dose; format: organism-based; set-up: dose 320 mg/kg, route subcutaneous; details: in vivo, sc; outline: as §5

| Structure (SMILES) | No. of cured mice [1] | No. of cured mice [2] | No. of cured mice [3] | No. of cured mice [4] | No. of cured mice [5] | No. of cured mice [6] | Delta mean survival time [7] | Delta mean survival time [8] | Delta mean survival time [9] | Delta mean survival time [10] | Delta mean survival time [11] | Delta mean survival time [12] | No. of toxic deaths [13] | No. of toxic deaths [14] | No. of toxic deaths [15] | No. of cured mice ([1]; 160 mg/kg) | No. of cured mice ([2]; 20 mg/kg) | Delta mean survival time ([7]; 20 mg/kg) | Delta mean survival time ([10]; 320 mg/kg) | Delta mean survival time ([12]; 640 mg/kg) |
| --- | --- | --- | --- | --- | --- | --- | --- | --- | --- | --- | --- | --- | --- | --- | --- | --- | --- | --- | --- | --- |
| CCN(CC)CC(C)(C)C/N=C1\CC(c2ccc(Cl)cc2Cl)Cc2nc3ccc(Cl)cc3c(O)c21 (centres undefined) | 5 | 3 | 5 | 4 | 5 | 5 | 12.7 | 13.7 | – | – | – | – | – | – | – | – | – | – | – | – |
| CCN(CC)CCCCCCC/N=C1\CC(c2ccc(Cl)cc2Cl)Cc2nc3ccc(Cl)cc3c(O)c21 (centres undefined) | 4 | 4 | 4 | 4 | 5 | 5 | 6.7 | 9.7 | 0.7 | 3.7 | – | – | – | – | – | – | – | – | – | – |
| CCN(CC)CCCC(C)/N=C1\CC(c2ccc(Cl)cc2Cl)Cc2nc3ccc(Cl)cc3c(O)c21 (centres undefined) | 5 | 3 | 5 | 4 | 5 | 5 | 10.2 | 13.7 | – | – | – | – | – | – | – | – | – | – | – | – |
| O=c1c2c(n(O)c3ccc(Cl)cc13)CC(c1ccc(C(F)(F)F)cc1)C/C2=N\CCCN(CCO)CCO (centres undefined) | 5 | 2 | 5 | 4 | 5 | 1 | 12 | 14.8 | – | – | 9.5 | – | – | – | – | – | – | – | – | – |
| CC1C(=O)c2c(n(O)c3ccc(Cl)cc3c2=O)CC1c1ccc(Cl)c(Cl)c1 (centres undefined) | 5 | 3 | 5 | 4 | 5 | 5 | 7.6 | 9.6 | – | – | – | – | – | – | – | – | – | – | – | – |
| CC1/C(=N\CCCN(C)C)c2c(n(O)c3ccc(Cl)cc3c2=O)CC1c1ccc(Cl)cc1Cl (centres undefined) | 5 | 1 | 4 | 5 | 1 | 4 | 11.1 | – | – | 2.8 | 16.8 | 1.8 | – | – | – | – | – | – | – | – |
| O=C1CC(c2ccc(C(F)(F)F)cc2)Cc2nc3ccc(Cl)cc3c(O)c21 (centres undefined) | 5 | 1 | 5 | 2 | 5 | 4 | 8.9 | 9.9 | – | – | 9.4 | – | – | – | – | – | – | – | – | – |
| CCc1ccc2nc3c(c(O)c2c1)/C(=N/CCCN(C)C)CC(c1ccc(C(F)(F)F)cc1)C3 (centres undefined) | – | – | – | – | – | – | – | 0.6 | 1.9 | – | – | 1.4 | 1 | 4 | – | – | – | – | – | – |
| CN(C)CCC/N=C1\CC(c2ccc(C(F)(F)F)cc2)Cc2nc3ccc([N+](=O)[O-])cc3c(O)c21 (centres undefined) | 4 | – | 3 | – | 1 | 1 | 2.2 | 5.4 | 11.6 | – | 8.9 | – | – | 4 | 2 | – | – | – | – | – |
| O=C1CC(c2ccc(Cl)cc2Cl)Cc2c1c(=O)c1cc(Cl)ccc1n2O (centres undefined) | 5 | 2 | 5 | 5 | 5 | 5 | 1.9 | – | – | – | – | – | – | – | – | – | – | – | – | – |
| O=C1CC(c2ccc(Cl)cc2Cl)Cc2nc3ccc(Cl)cc3c(O)c21 (centres undefined) | 4 | 2 | 5 | 3 | 5 | 4 | 10.3 | 18.1 | 17.8 | – | 15.8 | – | – | – | – | – | – | – | – | – |
| CCN(CC)CC/N=C1\CC(c2ccc(Cl)c(Cl)c2)Cc2c1c(=O)c1cc(Cl)ccc1n2O (centres undefined) | 5 | 1 | 5 | 3 | 5 | 3 | 10.5 | 8.8 | – | – | 12.7 | – | – | – | – | – | – | – | – | – |
| CCN(CC)CC/N=C1\CC(c2ccc(Cl)c(Cl)c2)Cc2nc3ccc(Cl)cc3c(O)c21 (centres undefined) | 5 | 2 | 3 | 4 | 5 | 4 | 9.3 | 8 | – | 20 | 8 | – | – | – | – | – | – | – | – | – |
| CCN(CC)CC(C)(C)C/N=C1\CC(c2ccc(C(F)(F)F)cc2)Cc2c1c(=O)c1cc(Cl)ccc1n2O (centres undefined) | 5 | 3 | 5 | 3 | 3 | 4 | 13 | 11.2 | – | – | 12.5 | – | – | 2 | – | – | – | – | – | – |
| O=C(O)c1ccc(C2CC(=O)c3c(n(O)c4ccc(Cl)cc4c3=O)C2)cc1 (centres undefined) | – | – | – | – | – | – | – | -0.1 | -0.1 | – | – | 0.9 | 1 | 4 | – | – | – | – | – | – |
| CCN(CC)CCCC/N=C1\CC(c2ccc(C(F)(F)F)cc2)Cc2nc3ccc(Cl)cc3c(O)c21 (centres undefined) | 5 | 2 | 5 | 4 | 5 | 5 | 18.6 | 13.6 | – | – | – | – | – | – | – | – | – | – | – | – |
| CN(C)CCC/N=C1\CC(c2ccc(Cl)cc2Cl)Cc2c1c(=O)c1cc(Cl)ccc1n2O (centres undefined) | 5 | 4 | – | 5 | 4 | – | 10.6 | – | – | – | – | – | – | 1 | – | – | – | – | – | – |
| CN(C)CCC/N=C1\CC(c2ccc(C(F)(F)F)cc2)Cc2nc3ccc(F)cc3c(O)c21 (centres undefined) | 1 | – | – | 4 | – | – | – | 14.9 | – | – | – | – | 4 | 5 | – | – | – | – | – | – |
| CCCCNC(CC)C/N=C1\CC(c2ccc(C(F)(F)F)cc2)Cc2c1c(=O)c1cc(Cl)ccc1n2O (centres undefined) | 5 | 2 | 5 | 2 | 4 | 4 | 6 | 7.7 | – | – | – | – | – | 1 | – | – | – | – | – | – |
| CCN(CC)CCCC/N=C1\CC(c2ccc(C(F)(F)F)cc2)Cc2c1c(=O)c1cc(Cl)ccc1n2O (centres undefined) | 5 | 2 | 4 | 4 | – | 5 | 14 | 10.5 | – | – | – | – | – | 4 | – | – | – | – | – | – |
| CC1/C(=N\CCCN(C)C)c2c(nc3ccc(Cl)cc3c2O)CC1c1ccc(Cl)cc1Cl (centres undefined) | 5 | 3 | 4 | 4 | 3 | 5 | 0.1 | 19.9 | – | 3.9 | – | 2.9 | – | – | – | – | – | – | – | – |
| CCN(CC)CC(C)(C)C/N=C1\CC(c2ccc(C(F)(F)F)cc2)Cc2nc3ccc(Cl)cc3c(O)c21 (centres undefined) | 5 | 2 | 4 | 2 | 4 | 4 | 8.6 | 10.3 | – | 49.6 | 13.6 | 1.3 | – | – | – | – | – | – | – | – |
| CC1/C(=N\CCCN(C)C)c2c(nc3ccc(Cl)cc3c2O)CC1c1ccc(C(F)(F)F)cc1 (stereo in doubt; cis) | – | – | – | 5 | – | 5 | – | – | 3 | – | – | – | – | 1 | – | 4 | 4 | 10.7 | 3.1 | 2.3 |
| CC1/C(=N\CCCN(C)C)c2c(nc3ccc(Cl)cc3c2O)CC1c1ccc(C(F)(F)F)cc1 (stereo in doubt; trans) | – | – | 4 | – | 1 | – | – | – | – | – | – | – | – | – | – | 5 | 1 | 11 | 3.7 | 2.7 |
| O=C1CC(c2ccc(C(F)(F)F)cc2)Cc2c1c(=O)c1cc(Cl)ccc1n2O (centres undefined) [FLOXACRINE] | 5 | 4 | 5 | 5 | 3 | 5 | 8.9 | – | – | – | – | 3.4 | – | – | – | – | – | – | – | – |
